# Data: ChEMBL document CHEMBL1909630, “Azaxanthene based selective glucocorticoid receptor modulators: design, synthesis, and pharmacological evaluation of (S)-4-(5-(1-((1,3,4-thiadiazol-2-yl)amino)-2-methyl-1-oxopropan-2-yl)-5H-chromeno[2,3-b]pyridin-2-yl)-2-fluoro-N,N-dimethylbenzamide (BMS-776532) and its methylene homologue …” (J Med Chem, 2011)
# Activity calls are given as the source filed them. No cut-off for these calls is given here.
# Columns and labels:
# Blood [1] = assay: Antiinflammatory activity in human whole blood assessed as inhibition of IL-1beta-induced IL-8 production after overnight incubation by ELISA relative to Dexamethasone; format: functional
# How it was run: (§1)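 Whole blood from two donors per experiment was collected into ACD-A. Compounds were added and the blood was incubated about 20 h at 37 °C under 5% CO2. Blood was then stimulated for 5 h with LPS (final 100 ng/mL, for TNFα) or IL-1β (final 10 ng/mL, for IL-8). Plasma TNFα or IL-8 was measured by ELISA. Efficacy was expressed as % of dexamethasone, and values are means of at least two experiments.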
# Blood [2] = assay: Antiinflammatory activity in human whole blood assessed as inhibition of IL-1beta-induced IL-8 production after overnight incubation by ELISA; format: functional, tissue-based; how it was run: as §1
# MG-63 [3] = assay: Induction of glutamine synthase expression in human MG63 cells after overnight incubation by spectrophotometry relative to prednisolone; format: cell-based
# Rattus norvegicus [4] = assay: Antiinflammatory activity in Sprague-Dawley rat assessed as carrageenan-induced paw edema at 30 mg/kg, po administered as a single dose 2 hrs before carrageenan challenge measured 4 hrs post carrageenan challenge by plethysmometry relative to control
# Rattus norvegicus [5] = assay: Antiinflammatory activity in Freund's complete adjuvant-induced Lewis rat arthritis model assessed as reduction in paw swelling at 5 mg/kg/day, po qd for 21 days; format: functional, organism-based
# How it was run: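 Male Lewis rats were inoculated with Mycobacterium butyricum in incomplete Freund's adjuvant. Oral dosing was daily and preventative, running from day 0 to day 21. Onset and progression of arthritis were followed, and ED50 was estimated from the dose response.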
# Blood [6] = assay: Antiinflammatory activity in human whole blood assessed as inhibition of TNF-alpha-induced IL-8 production after overnight incubation by ELISA relative to dexamethasone; format: functional
# [7] = biological target: T1, Mineralocorticoid receptor (Homo sapiens, UniProt P08235); assay: Agonist activity at human mineralocorticoid receptor expressed in human A549 cells by fluorescence polarization assay; format: functional, cell-based
# T1 sequence (P08235 whole entry): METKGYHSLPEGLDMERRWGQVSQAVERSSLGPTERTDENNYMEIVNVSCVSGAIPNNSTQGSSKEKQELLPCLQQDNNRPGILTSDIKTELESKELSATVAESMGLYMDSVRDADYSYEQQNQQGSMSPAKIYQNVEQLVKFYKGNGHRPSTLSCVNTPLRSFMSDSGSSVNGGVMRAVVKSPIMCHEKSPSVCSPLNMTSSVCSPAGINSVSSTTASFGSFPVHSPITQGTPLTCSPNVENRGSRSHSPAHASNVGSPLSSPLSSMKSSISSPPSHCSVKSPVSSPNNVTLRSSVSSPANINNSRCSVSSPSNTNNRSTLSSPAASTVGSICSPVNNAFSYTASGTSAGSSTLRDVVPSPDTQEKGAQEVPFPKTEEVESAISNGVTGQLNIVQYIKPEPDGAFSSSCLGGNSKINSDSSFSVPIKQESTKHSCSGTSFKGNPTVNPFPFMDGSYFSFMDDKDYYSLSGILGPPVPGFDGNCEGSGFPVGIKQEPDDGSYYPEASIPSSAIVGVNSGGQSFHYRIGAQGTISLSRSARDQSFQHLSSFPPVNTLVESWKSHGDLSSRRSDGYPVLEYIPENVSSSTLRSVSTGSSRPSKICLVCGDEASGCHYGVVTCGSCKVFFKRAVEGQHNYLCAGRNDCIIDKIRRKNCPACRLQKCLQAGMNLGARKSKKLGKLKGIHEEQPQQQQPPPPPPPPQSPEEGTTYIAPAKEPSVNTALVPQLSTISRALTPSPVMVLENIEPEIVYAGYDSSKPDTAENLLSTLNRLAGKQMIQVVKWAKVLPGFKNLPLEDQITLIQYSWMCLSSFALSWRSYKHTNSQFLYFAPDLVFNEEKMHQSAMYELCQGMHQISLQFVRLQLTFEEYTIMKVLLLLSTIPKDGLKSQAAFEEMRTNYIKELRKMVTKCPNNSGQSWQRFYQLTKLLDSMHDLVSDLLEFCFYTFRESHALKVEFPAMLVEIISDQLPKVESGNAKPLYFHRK
# Blood [8] = assay: Antiinflammatory activity in human whole blood assessed as inhibition of TNF-alpha-induced IL-8 production after overnight incubation by ELISA; format: functional, tissue-based
# MG-63 [9] = assay: Induction of glutamine synthase expression in human MG63 cells after overnight incubation by spectrophotometry; format: cell-based
# Blood [10] = assay: Antiinflammatory activity in human whole blood assessed as inhibition of LPS-induced TNFalpha production after overnight incubation by ELISA; format: functional, tissue-based; how it was run: as §1
# SAOS-2 = assay: Induction of alkaline phosphatase expression in human Saos2 cells after 3 days by spectrophotometry; format: cell-based; conditions: SAOS-2, 72 h
# Blood [11] = assay: Antiinflammatory activity in human whole blood assessed as inhibition of LPS-induced TNFalpha production after overnight incubation by ELISA relative to Dexamethasone; format: functional; how it was run: as §1
compound,measurement,setting,value
C[C@]12C=CC(=O)C=C1CC[C@@H]1[C@@H]2[C@@H](O)C[C@@]2(C)[C@H]1CC[C@]2(O)C(=O)CO [PREDNISOLONE],Imax,Blood [1],94%
same,EC50,Blood [2],104 nM
same,Emax,MG-63 [3],100%
same,"level, % of control at 30 mg/kg",Rattus norvegicus [4],49%
same,Activity,Rattus norvegicus [5],Active
same,Imax,Blood [6],94%
same,EC50,[7],2 nM
same,EC50,Blood [8],124 nM
same,EC50,MG-63 [9],19 nM
same,EC50,Blood [10],89 nM
same,Emax,SAOS-2,68%
same,Imax,Blood [11],94%
